Data set [1] deals with Mus musculus. As to the kind of experiment: Antiinflammatory activity in mouse assessed as inhibition of xylene-induced ear edema at 10 mg/kg, ip treated after 30 mins xylene administration measured after 2 hrs relative to control. It counts as functional. The procedure, abridged: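 Xylene (30 µL total, inner and outer surfaces) applied to right ear, saline to left ear; 5 mice per group. 30 min later, 10 mg/kg i.p. in 10% DMSO/90% of 45% hydroxypropyl-β-cyclodextrin in PBS; vehicle-injected controls. Sacrificed 2 h later; 7 mm ear plugs from both ears weighed, weight difference = edema; suppression % versus control group.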

The target in data set [2] is C-X-C chemokine receptor type 4 (Homo sapiens) (UniProt P61073). As to the kind of experiment: Inhibition of CXCR4 in human MDA-MB-231 cells assessed as decrease in CXCL12-dependent cell invasion at 100 nM after 22 hrs by hematoxylin and eosin staining based matrigel assay relative to control. It counts as functional. The essentials: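 Matrigel invasion chamber. MDA-MB-231 cells pretreated with compound (100 nM) before seeding in top chamber; 200 ng/mL CXCL12α in serum-free medium in bottom chamber as chemoattractant. 22 h in humidified incubator; non-invading cells swabbed off, invaded cells fixed in methanol, H&E stained and counted; inhibition relative to untreated invasion.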
Chain of C-X-C chemokine receptor type 4 (Homo sapiens) (P61073 whole entry): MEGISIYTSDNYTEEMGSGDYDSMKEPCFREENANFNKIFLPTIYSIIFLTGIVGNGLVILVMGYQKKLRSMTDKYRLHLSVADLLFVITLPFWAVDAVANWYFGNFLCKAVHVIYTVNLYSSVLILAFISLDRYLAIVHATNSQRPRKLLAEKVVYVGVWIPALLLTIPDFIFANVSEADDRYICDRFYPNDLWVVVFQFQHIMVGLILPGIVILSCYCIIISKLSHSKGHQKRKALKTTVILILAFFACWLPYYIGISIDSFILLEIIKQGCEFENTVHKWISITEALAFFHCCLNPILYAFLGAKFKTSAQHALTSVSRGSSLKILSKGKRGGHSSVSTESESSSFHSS

For data set [3] the target is unchanged. The experiment in a line: Inhibition of biotinylated TN14003 binding to CXCR4 in human MDA-MB-231 cells preincubated for 10 mins followed by TN14003 addition measured after 30 mins by rhodamine dye-based microscopic analysis. The class given is cell-based. The procedure, abridged:
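MDA-MB-231 cells (2×10^4, seeded two days before) exposed to compound at 1, 10, 100 or 1000 nM for 10 min at room temperature, fixed in ice-cold 4% paraformaldehyde, rehydrated in PBS, then 0.05 µg/mL biotinylated TN14003 for 30 min, streptavidin-rhodamine (1:150) 30 min. Fluorescence microscopy; EC = lowest concentration with significant reduction in rhodamine signal versus untreated.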

The target is the same in data set [4]. The experiment in a line: Potency index, ratio of AMD3100 EC to compound EC for inhibition of biotinylated TN14003 binding to CXCR4 in human MDA-MB-231 cells. The class given is functional, cell-based.
Data set [5] is described as follows: Half life in human plasma. It counts as ADME.
Data set [6] in a line: Half life in nude mouse plasma at 30 mg/kg, iv administered as single dose by HPLC analysis. It counts as ADME, organism-based. The essentials:
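Nude mice (~20 g), anaesthetized with ketamine (90 mg/kg)/xylazine (4.5 mg/kg), given single 30 mg/kg i.v. dose in 10% DMSO/90% of 45% hydroxypropyl-β-cyclodextrin in PBS. Orbital sinus blood at 0, 5, 20, 50 min; centrifuged 13000 g, 4 °C, filtered (10000 NMWL). Filtrate HPLC on C18, acetonitrile–water (0.1% TFA) 50:50, 254 nm; half-life from peak areas.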

In data set [7] the target is C-X-C chemokine receptor type 4 (Homo sapiens) (UniProt P61073). As to the kind of experiment: Inhibition of CXCR4 in human MDA-MB-231 cells assessed as decrease in CXCL12-induced p44 phosphorylation at 0.1 nM by Western blot analysis. It counts as functional, cell-based.
Data set [8] deals with Mus musculus. As to the kind of experiment: Antiinflammatory activity in mouse assessed as inhibition of xylene-induced swollen volume of ear at 10 mg/kg, ip treated after 30 mins xylene administration measured after 2 hrs. It counts as functional, organism-based.
The test system of the next data set is MDA-MB-231. As to the kind of experiment: Cytotoxicity against human MDA-MB-231 cells assessed as reduction in cell viability at 10 uM after 24 hrs by MTT assay. As to conditions: mda-mb-231, 24 h. It counts as cell-based. The procedure, abridged:
(§1)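 MTT-type viability assay: cells seeded at 3000/well, grown 24 h at 37 °C, then exposed to compound for 24 h at 37 °C. CellTiter 96AQ reagent added for 2 h, absorbance read at 490 nm; compared with vehicle control.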

Another data set deals with MCF-10A. As to the kind of experiment: Cytotoxicity against human MCF10A cells assessed as reduction in cell viability at 10 uM after 24 hrs by MTT assay. It counts as cell-based. The procedure, abridged: as §1
On the technique in general: Tetrazolium assays rely on reduction of a dye to a coloured formazan, in cell work by metabolically active cells.

In data set [9] the test system is Mus musculus. As to the kind of experiment: Antiinflammatory activity in mouse assessed as inhibition of xylene-induced thickness of ear at 10 mg/kg, ip treated after 30 mins xylene administration measured after 2 hrs. The class given is functional, organism-based.
Data set [10] has as its target C-X-C chemokine receptor type 4 (Homo sapiens) (UniProt P61073). The experiment in a line: Inhibition of CXCR4 in human MDA-MB-231 cells assessed as decrease in CXCL12-induced Akt phosphorylation by Western blot analysis. The class given is functional, cell-based. For orientation: In western blotting, separated proteins are transferred to a membrane and probed.

Activity calls are given as the source filed them.

What is called inhibition is how much of the control response was suppressed. As for `O=C(NCc1ccc(CNS(=O)(=O)c2cccc(Cl)c2)cc1)c1ccc(CNc2ncccn2)cc1`, in the data set on Mus musculus [1], the inhibition result was “inactive”. Further, in [2], the inhibition turned out to be 88%. Further, the EC in [3] worked out at 1 nM. In data set [4], the Ratio came to 1000.

Broadly, the half-life is the time needed for the level to fall by half in the phase considered. High values mean slow loss, low ones fast loss. Usually inhibition in vivo stands for the share of the control response that was lost under treatment. As for `O=C(NCc1ccc(CNS(=O)(=O)c2ccccc2)cc1)c1ccc(CNc2ncccn2)cc1`, the half-life is 2.5 h in [5] and 0.333 h in [6]. For the same compound, in the data set with Mus musculus [1], the inhibition in vivo at 10 mg/kg worked out at 67%. The inhibition result (in [7]; in the data set with Mus musculus [8]; with Mus musculus [9]) was “Active” each time. Also, the EC in data set [3] stood at 1 nM. In [4], the Ratio was 1000. Moreover, the Activity entry in the data set with MDA-MB-231 and in the data set on MCF-10A was “Non-Toxic” each time. Moreover, the inhibition entry in [10] is “Dose-dependent effect”.

As for `Cc1ccccc1S(=O)(=O)NCc1ccc(CNC(=O)c2ccc(CNc3ncccn3)cc2)cc1`, the EC in data set [3] came out at 10 nM. For the same compound, the Ratio in data set [4] was 100.

The compound `O=C(NCc1ccc(CNS(=O)(=O)c2ccccc2Cl)cc1)c1ccc(CNc2ncccn2)cc1` came in with an EC in data set [3] of 1000 nM.

As to `Cc1cccc(S(=O)(=O)NCc2ccc(CNC(=O)c3ccc(CNc4ncccn4)cc3)cc2)c1`, the EC in [3] came to 100 nM.

`O=C(NCc1ccc(CNS(=O)(=O)c2ccccc2F)cc1)c1ccc(CNc2ncccn2)cc1` yielded an EC in data set [3] of 1000 nM.

In data set [3], `O=C(NCc1ccc(CNS(=O)(=O)c2cccc3ccccc23)cc1)c1ccc(CNc2ncccn2)cc1` yielded an EC of 1000 nM.

Take `O=C(NCc1ccc(CNS(=O)(=O)c2ccc(F)cc2)cc1)c1ccc(CNc2ncccn2)cc1`: the EC in [3] is greater than 1000 nM.

With `O=C(NCc1ccc(CNS(=O)(=O)c2ccc(F)c(F)c2)cc1)c1ccc(CNc2ncccn2)cc1`, in the data set on Mus musculus [1], the inhibition result was “inactive”. This compound gave an EC in data set [3] of 100 nM.

For the compound `Cc1ccc(S(=O)(=O)NCc2ccc(CNC(=O)c3ccc(CNc4ncccn4)cc3)cc2)cc1`, in the data set with Mus musculus [1], the inhibition in vivo at 10 mg/kg amounted to 37%. For the same compound, the inhibition in data set [2] amounted to 87%. In data set [3], this compound came in with an EC of 100 nM.

Take `O=C(NCc1ccc(CNS(=O)(=O)c2ccc([N+](=O)[O-])cc2)cc1)c1ccc(CNc2ncccn2)cc1`: the EC in data set [3] was 1000 nM.

Turning to `O=C(NCc1ccc(CNS(=O)(=O)c2ccc3c(c2)CCO3)cc1)c1ccc(CNc2ncccn2)cc1`, the EC in [3] was 1000 nM.

For `O=C(NCc1ccc(CNS(=O)(=O)c2cccc(F)c2)cc1)c1ccc(CNc2ncccn2)cc1`, the EC in [3] amounted to 1000 nM.

The compound `O=C(NCc1ccc(CNS(=O)(=O)c2cccc(C(F)(F)F)c2)cc1)c1ccc(CNc2ncccn2)cc1` displayed an EC in data set [3] of 1000 nM.

Turning to `O=C(NCc1ccc(CNS(=O)(=O)c2ccc(-c3ccc(F)cc3)cc2)cc1)c1ccc(CNc2ncccn2)cc1`, the EC in data set [3] worked out at 1000 nM.

As for `O=C(NCc1ccc(CNS(=O)(=O)c2cccnc2)cc1)c1ccc(CNc2ncccn2)cc1`, in data set [3], the EC was greater than 1000 nM.

Take `O=C(NCc1ccc(CNS(=O)(=O)c2ccc(Cl)cc2)cc1)c1ccc(CNc2ncccn2)cc1`: in the data set with Mus musculus [1], the inhibition in vivo at 10 mg/kg amounted to 30%. In data set [3], this compound had an EC of 100 nM.

These data come from ChEMBL document CHEMBL4196077, “Anti-inflammatory hybrids of secondary amines and amide-sulfamide derivatives” (Eur J Med Chem, 2018).
